Measurements taken from ChEMBL document CHEMBL1137770, “Biological activity of endomorphin and [Dmt1]endomorphin analogs with six-membered proline surrogates in position 2” (Bioorg Med Chem, 2009).
The source made the active and inactive calls. Square brackets hold non-standard residues; d marks the D form. Peptide text beside a SMILES is read from it. Inp = O=C(O)C1CCNCC1

Key:
Rattus norvegicus = species on record: Rattus norvegicus; assay: Selectivity ratio of IC50 for delta opioid receptor to IC50 for mu opioid receptor in Wistar rat brain membrane; format: cell membranes
Outline: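 Wistar rat brain crude membranes incubated 120 min at 25 °C with peptide and 0.5 nM [3H]DAMGO (MOR) or 0.5 nM [3H][Ile5,6]deltorphin-2 (DOR) in 50 mM Tris/HCl pH 7.4 with 5 mM MgCl2, 1 mM EDTA, 100 mM NaCl, bacitracin.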

Mu-type opioid receptor [1] = target: Mu-type opioid receptor (Rattus norvegicus, UniProt P33535); assay: Displacement of [3H]DAMGO from mu opioid receptor in Wistar rat brain membrane; format: cell membranes
Mu-type opioid receptor (Rattus norvegicus, UniProt P33535), sequence (P33535 whole entry): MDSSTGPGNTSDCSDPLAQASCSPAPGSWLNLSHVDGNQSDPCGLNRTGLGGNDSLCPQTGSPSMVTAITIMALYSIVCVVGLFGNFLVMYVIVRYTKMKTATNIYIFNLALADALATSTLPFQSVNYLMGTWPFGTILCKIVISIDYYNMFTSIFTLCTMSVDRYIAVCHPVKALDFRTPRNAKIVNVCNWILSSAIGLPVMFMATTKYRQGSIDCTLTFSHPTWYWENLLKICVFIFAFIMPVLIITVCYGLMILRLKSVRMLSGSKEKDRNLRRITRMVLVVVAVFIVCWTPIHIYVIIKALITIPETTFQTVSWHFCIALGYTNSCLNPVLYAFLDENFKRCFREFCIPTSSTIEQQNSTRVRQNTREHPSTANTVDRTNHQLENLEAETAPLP

[2] = target: Delta-type opioid receptor (Rattus norvegicus, UniProt P33533); assay: Displacement of [3H][Ile5,6]deltorphin-2 from delta opioid receptor in Wistar rat brain membrane; format: cell membranes
Delta-type opioid receptor, sequence (P33533 whole entry): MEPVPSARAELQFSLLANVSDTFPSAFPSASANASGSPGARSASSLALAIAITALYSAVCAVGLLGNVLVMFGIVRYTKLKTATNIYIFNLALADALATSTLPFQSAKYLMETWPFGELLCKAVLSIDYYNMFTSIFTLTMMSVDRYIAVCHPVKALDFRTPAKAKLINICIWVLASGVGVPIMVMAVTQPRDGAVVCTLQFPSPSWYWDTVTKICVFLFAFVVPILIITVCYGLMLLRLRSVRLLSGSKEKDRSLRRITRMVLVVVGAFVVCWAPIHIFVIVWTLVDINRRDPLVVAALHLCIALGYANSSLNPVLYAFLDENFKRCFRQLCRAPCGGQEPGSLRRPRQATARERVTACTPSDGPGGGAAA

[3] = Stability in rat brain homogenates assessed as degradation half life; format: ADME, tissue-based; settings: brain homogenate
Outline: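 Pooled rat brain homogenate (in 50 mM Tris-HCl pH 7.4, 10 mg protein/ml aliquot) incubated with 0.5 mM peptide stock at 37 °C for 0-60 min; stopped on ice with 1 M HCl, centrifuged. Remaining peptide peak area regressed as ln(A/A0) versus time for k; t1/2 = ln2/k. Three experiments in duplicate.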

Mu-type opioid receptor [4] = target: T1, Mu-type opioid receptor (Homo sapiens, UniProt P35372); assay: Binding affinity to recombinant OPRM1 receptor immobilized on biosensor assessed as dissociation rate constant by BIAcore X system
T1 sequence (P35372 whole entry): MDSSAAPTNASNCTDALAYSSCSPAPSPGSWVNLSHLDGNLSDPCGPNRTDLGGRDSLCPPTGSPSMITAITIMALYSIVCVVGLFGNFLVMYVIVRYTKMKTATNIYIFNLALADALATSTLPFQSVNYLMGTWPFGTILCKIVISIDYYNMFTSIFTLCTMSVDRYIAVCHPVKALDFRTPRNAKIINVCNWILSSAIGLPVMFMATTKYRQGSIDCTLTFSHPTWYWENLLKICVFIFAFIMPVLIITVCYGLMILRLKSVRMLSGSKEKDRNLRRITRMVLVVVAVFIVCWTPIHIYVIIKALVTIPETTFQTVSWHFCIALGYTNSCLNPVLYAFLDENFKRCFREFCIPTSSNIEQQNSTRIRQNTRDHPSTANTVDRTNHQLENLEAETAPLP
Outline: (§1)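 Surface plasmon resonance at 37 °C: recombinant OPRM1 protein immobilised on CM5 chip by amine coupling (10 µg/ml in 10 mM sodium acetate, pH 5.0). Peptides at about 0.4 mM in HBS (10 mM HEPES, 150 mM NaCl, 3 mM EDTA, 0.005% P20, pH 7.4) injected 30 s at 20 µl/min; association/dissociation RU fitted for ka and kd.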

Mus musculus [5] = assay: Antinociceptive activity in icv dosed Swiss albino CD1 mouse assessed as inhibition of paw licking by hot plate test in presence of MOR antagonist beta-funaltrexamine; format: functional, organism-based
Outline: (§2)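 CD1 male mice given peptide i.c.v. in 0.9% NaCl with MOR antagonist β-funaltrexamine (1 µg). Hot plate at 55±0.5 °C, 240 s cut-off; latencies to paw licking, rearing and jumping versus controls. Mean ± SEM of 10 mice per group; two-way ANOVA followed by Student-Newman-Keuls test.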

Mus musculus [6] = assay: Antinociceptive activity in Swiss albino CD1 mouse assessed as duration of inhibition of rearing at 0.1 ng, icv by hot plate test; format: functional
Outline: (§3)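 Male Swiss albino CD1 mice (20-22 g), i.c.v. injection into left ventricle in 0.9% NaCl. Hot plate at 55±0.5 °C; latencies to paw licking, rearing and jumping, cut-off 240 s; saline controls. Time-course readings at 5, 10, 20, 30, 45, 60, 90, 120, 150 and 180 min after dosing; duration of effect recorded.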

Mus musculus [7] = assay: Antinociceptive activity in iv dosed Swiss albino CD1 mouse assessed as inhibition of paw licking by hot plate test; format: functional, organism-based
Mus musculus [8] = assay: Antinociceptive activity in icv dosed Swiss albino CD1 mouse assessed as inhibition of jumping by hot plate test in presence of MOR antagonist beta-funaltrexamine; format: functional, organism-based; outline: as §2
Mus musculus [9] = assay: Antinociceptive activity in Swiss albino CD1 mouse assessed as inhibition of paw licking at 3 ng, icv by hot plate test; format: functional, organism-based
Outline: (§4)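 Male Swiss albino CD1 mice (20-22 g), peptide given i.c.v. into left ventricle in 0.9% NaCl. Placed on 55±0.5 °C hot plate 5 min post-injection; latency to paw licking (also rearing, jumping) versus saline-injected controls; cut-off 240 s. Dose-response curves; mean ± SEM, 10 mice per group.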

Mus musculus [10] = assay: Antinociceptive activity in icv dosed Swiss albino CD1 mouse assessed as inhibition of rearing by hot plate test in presence of MOR antagonist beta-funaltrexamine; format: functional, organism-based; outline: as §2
Mus musculus [11] = assay: Antinociceptive activity in Swiss albino CD1 mouse assessed as duration of inhibition of jumping at 0.1 ng, icv by hot plate test; format: functional; outline: as §3
Mus musculus [12] = assay: Antinociceptive activity in icv dosed Swiss albino CD1 mouse assessed as inhibition of paw licking by hot plate test; format: functional, organism-based; outline: as §4
Mu-type opioid receptor [13] = target: T1, Mu-type opioid receptor; assay: Binding affinity to recombinant OPRM1 receptor immobilized on biosensor assessed as association rate constant by BIAcore X system; outline: as §1
Mus musculus [14] = assay: Antinociceptive activity in Swiss albino CD1 mouse assessed as duration of inhibition of paw licking at 0.1 ng, icv by hot plate test; format: functional; outline: as §3
Mus musculus [15] = assay: Antinociceptive activity in Swiss albino CD1 mouse assessed as inhibition of paw licking at 100 ng, icv by hot plate test; format: functional, organism-based; outline: as §4
Mus musculus [16] = assay: Antinociceptive activity in Swiss albino CD1 mouse assessed as duration of inhibition of paw licking at 3 ng, icv by hot plate test; format: functional; outline: as §3
Mus musculus [17] = assay: Antinociceptive activity in Swiss albino CD1 mouse assessed as duration of inhibition of jumping at 3 ng, icv by hot plate test; format: functional; outline: as §3
Mus musculus [18] = assay: Antinociceptive activity in Swiss albino CD1 mouse assessed as duration of inhibition of rearing at 3 ng, icv by hot plate test; format: functional; outline: as §3

Row | Compound | Ratio IC50 (Rattus norvegicus) | IC50 (Mu-type opioid receptor [1]) [nM] | IC50 [2] [nM] | half-life [3] [min] | also measured
1 | NC(=O)[C@H](Cc1ccccc1)NC(=O)[C@H](Cc1ccccc1)NC(=O)[C@@H]1CCCCN1C(=O)[C@@H](N)Cc1ccc(O)cc1 | > 12.5 | 80 | > 1000 | 6.8 | –
2 | Cc1cc(O)cc(C)c1C[C@H](N)C(=O)N1CCC[C@@H](C(=O)N[C@@H](Cc2ccccc2)C(=O)N[C@@H](Cc2ccccc2)C(N)=O)C1 | > 1000 | 0.035 | 407 | 30.9 | Kd (Mu-type opioid receptor [4]): 0.29 s⁻¹; AC50 (Mus musculus [5]): Not Active; Activity (Mus musculus [6]): >170 min; Activity (Mus musculus [7]): inactive; Activity (Mus musculus [8]): inactive; Activity (Mus musculus [9]): Active; Activity (Mus musculus [10]): inactive; Activity (Mus musculus [11]): >170 min; Activity (Mus musculus [12]): Dose-dependent effect; Ka (Mu-type opioid receptor [13]): 515 M⁻¹ s⁻¹; Activity (Mus musculus [14]): >170 min
3 | Cc1cc(O)cc(C)c1C[C@H](N)C(=O)N1CCC[C@@H](C(=O)N[C@@H](Cc2c[nH]c3ccccc23)C(=O)N[C@@H](Cc2ccccc2)C(N)=O)C1 | 234 | 0.38 | 89 | 35.8 | –
4 | NC(=O)[C@H](Cc1ccccc1)NC(=O)[C@H](Cc1ccccc1)NC(=O)[C@@H]1CCCN(C(=O)[C@@H](N)Cc2ccc(O)cc2)C1 | > 1000 | 0.04 | > 1000 | 48 | Kd (Mu-type opioid receptor [4]): 0.55 s⁻¹; AC50 (Mus musculus [5]): Not Active; Activity (Mus musculus [6]): 150 min; Activity (Mus musculus [7]): inactive; Activity (Mus musculus [8]): inactive; Activity (Mus musculus [10]): inactive; Activity (Mus musculus [11]): 150 min; Activity (Mus musculus [12]): Dose-dependent effect; Activity (Mus musculus [15]): Active; Ka (Mu-type opioid receptor [13]): 570 M⁻¹ s⁻¹; Activity (Mus musculus [14]): 150 min
5 | NC(=O)[C@H](Cc1ccccc1)NC(=O)[C@H](Cc1c[nH]c2ccccc12)NC(=O)C1CCN(C(=O)[C@@H](N)Cc2ccc(O)cc2)CC1 (H-Y[Inp]WF-NH2) | 2.15 | 401 | 860 | 78.5 | –
6 | NC(=O)[C@H](Cc1ccccc1)NC(=O)[C@H](Cc1ccccc1)NC(=O)[C@@H]1CCCN1C(=O)[C@@H](N)Cc1ccc(O)cc1 [ENDOMORPHIN 2] | – | – | – | 4.8 | Activity (Mus musculus [16]): 50 min; Activity (Mus musculus [15]): Active; Activity (Mus musculus [17]): 50 min; Activity (Mus musculus [18]): 50 min
7 | NC(=O)[C@H](Cc1ccccc1)NC(=O)[C@H](Cc1c[nH]c2ccccc12)NC(=O)[C@@H]1CCCN1C(=O)[C@@H](N)Cc1ccc(O)cc1 [ENDOMORPHIN-1] | – | – | – | 6.02 | –
8 | NC(=O)[C@H](Cc1ccccc1)NC(=O)[C@H](Cc1c[nH]c2ccccc12)NC(=O)[C@@H]1CCCCN1C(=O)[C@@H](N)Cc1ccc(O)cc1 | > 49 | 20.4 | > 1000 | 9.68 | –
9 | NC(=O)[C@H](Cc1ccccc1)NC(=O)[C@H](Cc1c[nH]c2ccccc12)NC(=O)[C@@H]1CCCN(C(=O)[C@@H](N)Cc2ccc(O)cc2)C1 | > 281 | 3.55 | > 1000 | 29.6 | –
